Bridge positions count the residues as written; N and C are the ends. Peptide text beside a SMILES is read from it.

Experiment [1] has as its target Integrin alpha-V/beta-3 (Homo sapiens, UniProt P05106+P06756). Put plainly: Affinity for vitronectin receptor, integrin alphaV-beta3. The format is protein-complex assay. The procedure, abridged: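 Competitive radioligand binding to human αVβ3, displacing [3H]SK&F 107260; Ki values are means of two to three separate experiments.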
The target of experiment [2] is Integrin alpha-IIb/beta-3 (Homo sapiens, UniProt P05106+P08514). As to the kind of experiment: Affinity for platelet fibrinogen receptor, integrin alpha IIb/beta3.
Integrin alpha-IIb/beta-3, sequence (P05106 27-788 limits assumed): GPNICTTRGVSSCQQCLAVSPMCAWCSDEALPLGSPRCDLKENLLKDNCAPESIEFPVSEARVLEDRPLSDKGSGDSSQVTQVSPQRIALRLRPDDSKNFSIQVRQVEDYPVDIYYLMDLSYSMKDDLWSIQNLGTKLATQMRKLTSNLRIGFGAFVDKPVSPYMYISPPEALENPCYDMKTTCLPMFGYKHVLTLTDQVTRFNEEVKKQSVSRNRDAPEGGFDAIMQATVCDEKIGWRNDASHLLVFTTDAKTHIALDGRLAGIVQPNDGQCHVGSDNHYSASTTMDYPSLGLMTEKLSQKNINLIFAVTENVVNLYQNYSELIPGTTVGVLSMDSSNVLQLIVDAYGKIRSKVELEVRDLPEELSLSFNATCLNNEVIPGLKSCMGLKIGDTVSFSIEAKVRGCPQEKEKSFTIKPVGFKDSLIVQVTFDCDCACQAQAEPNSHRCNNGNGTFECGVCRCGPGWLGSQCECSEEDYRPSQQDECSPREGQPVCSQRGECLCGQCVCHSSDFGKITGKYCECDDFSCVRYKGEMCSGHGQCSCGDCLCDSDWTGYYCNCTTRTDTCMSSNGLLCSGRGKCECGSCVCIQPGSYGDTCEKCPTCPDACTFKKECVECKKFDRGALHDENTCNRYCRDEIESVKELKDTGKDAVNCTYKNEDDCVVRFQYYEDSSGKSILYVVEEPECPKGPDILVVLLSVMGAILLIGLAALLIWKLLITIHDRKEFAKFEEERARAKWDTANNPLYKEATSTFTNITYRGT
Integrin alpha-IIb/beta-3, sequence (P08514 32-887 limits assumed): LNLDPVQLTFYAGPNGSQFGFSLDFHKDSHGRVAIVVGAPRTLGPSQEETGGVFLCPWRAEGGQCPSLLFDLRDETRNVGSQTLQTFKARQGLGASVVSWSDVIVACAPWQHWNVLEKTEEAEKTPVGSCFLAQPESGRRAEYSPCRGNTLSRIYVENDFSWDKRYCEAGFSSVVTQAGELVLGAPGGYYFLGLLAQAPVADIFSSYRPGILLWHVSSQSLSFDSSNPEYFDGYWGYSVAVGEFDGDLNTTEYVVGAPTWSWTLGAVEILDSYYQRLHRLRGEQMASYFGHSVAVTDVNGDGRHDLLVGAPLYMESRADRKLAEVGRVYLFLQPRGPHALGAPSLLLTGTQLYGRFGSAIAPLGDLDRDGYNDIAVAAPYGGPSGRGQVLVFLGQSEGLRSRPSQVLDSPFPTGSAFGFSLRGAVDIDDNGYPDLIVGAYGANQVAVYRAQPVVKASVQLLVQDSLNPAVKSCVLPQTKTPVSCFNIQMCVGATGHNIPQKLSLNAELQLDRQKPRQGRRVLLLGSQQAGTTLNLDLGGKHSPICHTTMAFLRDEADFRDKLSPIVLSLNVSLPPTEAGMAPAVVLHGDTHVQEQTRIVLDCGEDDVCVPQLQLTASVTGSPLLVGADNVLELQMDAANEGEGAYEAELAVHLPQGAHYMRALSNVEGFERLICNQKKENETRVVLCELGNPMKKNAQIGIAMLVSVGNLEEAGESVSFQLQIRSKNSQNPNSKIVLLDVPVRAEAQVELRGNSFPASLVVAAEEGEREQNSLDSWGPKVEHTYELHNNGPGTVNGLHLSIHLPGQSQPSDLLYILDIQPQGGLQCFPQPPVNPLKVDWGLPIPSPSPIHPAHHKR
Integrin alpha-IIb/beta-3, sequence (P08514 891-1039 limits assumed): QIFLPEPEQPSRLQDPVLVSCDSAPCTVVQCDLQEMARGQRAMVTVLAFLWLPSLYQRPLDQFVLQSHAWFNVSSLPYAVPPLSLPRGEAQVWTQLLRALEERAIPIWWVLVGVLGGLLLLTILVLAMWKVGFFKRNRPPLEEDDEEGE

Integrin alpha-V/beta-3, sequence (P05106 27-788 limits assumed): as the sequence (P05106 27-788 limits assumed) above
Integrin alpha-V/beta-3, sequence (P06756 31-889 limits assumed): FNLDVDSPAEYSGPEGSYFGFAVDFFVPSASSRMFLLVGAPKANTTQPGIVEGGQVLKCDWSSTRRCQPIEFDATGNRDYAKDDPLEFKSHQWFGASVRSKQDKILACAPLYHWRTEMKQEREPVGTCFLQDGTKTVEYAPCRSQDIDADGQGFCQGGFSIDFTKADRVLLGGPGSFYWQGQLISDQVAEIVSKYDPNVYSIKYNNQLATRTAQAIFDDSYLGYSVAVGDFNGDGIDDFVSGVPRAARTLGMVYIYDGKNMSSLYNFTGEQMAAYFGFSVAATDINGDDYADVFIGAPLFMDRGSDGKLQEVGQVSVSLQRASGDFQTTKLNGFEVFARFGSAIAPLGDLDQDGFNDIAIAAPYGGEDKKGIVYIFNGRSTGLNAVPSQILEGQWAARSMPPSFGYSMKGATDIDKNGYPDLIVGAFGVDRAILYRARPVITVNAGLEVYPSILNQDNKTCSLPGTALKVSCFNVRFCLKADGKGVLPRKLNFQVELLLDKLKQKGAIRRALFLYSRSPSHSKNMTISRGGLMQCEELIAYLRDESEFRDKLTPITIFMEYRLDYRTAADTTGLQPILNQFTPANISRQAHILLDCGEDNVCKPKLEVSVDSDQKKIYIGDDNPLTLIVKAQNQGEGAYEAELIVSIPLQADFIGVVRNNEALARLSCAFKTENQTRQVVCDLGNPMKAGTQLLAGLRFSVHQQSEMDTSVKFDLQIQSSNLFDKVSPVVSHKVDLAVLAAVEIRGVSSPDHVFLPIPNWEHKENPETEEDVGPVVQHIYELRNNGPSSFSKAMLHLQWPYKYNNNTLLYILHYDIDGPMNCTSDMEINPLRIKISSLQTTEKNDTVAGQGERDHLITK
Integrin alpha-V/beta-3, sequence (P06756 891-1048 limits assumed): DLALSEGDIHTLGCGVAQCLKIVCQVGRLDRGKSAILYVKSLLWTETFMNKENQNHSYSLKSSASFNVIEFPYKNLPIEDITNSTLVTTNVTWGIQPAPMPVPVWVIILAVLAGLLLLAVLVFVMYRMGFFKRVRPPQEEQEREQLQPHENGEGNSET

Broadly, the Ki is the dissociation constant of the complex between target and ligand, obtained from inhibition or displacement. A higher Ki goes with weaker binding. Molecule `N=C(N)c1ccc(NC(=O)c2ccc3c(c2)CN(CCc2ccccc2)C(=O)C(CC(=O)O)N3)cc1` (stereo not given) displayed a Ki in experiment [1] of 56000 nM. As for `CC(=O)C[C@@H]1NC(=O)[C@@H](Cc2ccccc2)NC(=O)[C@H](C(C)C)NC(=O)[C@H](CCCN=C(N)N)NC(=O)CNC1=O`, the Ki in experiment [2] came out at 42000 nM; in experiment [1] it was 10 nM. In the case of `N=C(N)c1cccc(NC(=O)c2ccc3c(c2)CN(CCc2ccccc2)C(=O)C(CC(=O)O)N3)c1` (stereo not given), the Ki in experiment [2] is 4500 nM; in experiment [1], 510 nM. Molecule `CN(C(=O)c1ccccc1)[C@@H](CCCNC(=N)N)C(=O)NCC1=CC(CC(=O)O)C(=O)N(c2ccccc2)CC1` (stereo not given in full) had a Ki in experiment [1] of 50 nM. Consider `CN1Cc2cc(C(=O)NCc3nc4ccccc4[nH]3)ccc2N[C@@H](CC(=O)O)C1=O`, for which the Ki in experiment [2] is 52000 nM; in experiment [1] it was 15 nM. Take `CN1Cc2cc(C(=O)NCCc3nc4ccccc4[nH]3)ccc2NC(CC(=O)O)C1=O` (stereo not given): the figures for the Ki in experiment [2] and in experiment [1] were greater than 50000 nM and 1100 nM, respectively. In the same order, the values of `CN1Cc2cc(C(=O)Nc3nc4ccccc4[nH]3)ccc2NC(CC(=O)O)C1=O` (stereo not given) are greater than 50000 nM and 1150 nM. In the same order, the values of `CN1Cc2cc(C(=O)N3CCN(c4ccncc4)CC3)ccc2NC(CC(=O)O)C1=O` (stereo not given) are 8 nM and 1000 nM. In turn, `CN1Cc2cc(C(=O)N3CCN(c4ccccc4)CC3)ccc2NC(CC(=O)O)C1=O` (stereo not given) showed an inhibitory constant (Ki) in experiment [2] greater than 100000 nM. Consider `CN1Cc2cc(C(=O)NCc3nc4ccccc4[nH]3)ccc2NC(CC(=O)O)C1=O` (stereo not given), for which the figures for the Ki in experiment [2] and in experiment [1] were 30000 nM and 24 nM, respectively. In the same order, the values of `N/C1=N/CCC[C@H](N)C(=O)NCC(=O)N[C@@H](CC(=O)O)C(=O)N[C@@H](CO)C(=O)N[C@@H](Cc2ccccc2)C(=O)NCC(=O)N1` (H-RGDSFG; lactam 1-C) are 75000 nM and 10 nM. In experiment [1], `CN1C(=O)c2ccccc2SSc2ccccc2NC(=O)[C@H](CC(=O)O)NC(=O)CNC(=O)[C@@H]1CCCN=C(N)N` [SKF-107260] showed a Ki of 3.5 nM.
